Laboratory results: ChEMBL document CHEMBL4196194, “De Novo Design of α-Helical Lipopeptides Targeting Viral Fusion Proteins: A Promising Strategy for Relatively Broad-Spectrum Antiviral Drug Discovery” (J Med Chem, 2018)
Active and inactive are the calls of the source. The rule behind the calls is not given here. Where a SMILES comes first, the peptide text is derived from it. [ ]: non-standard residue; d: D form. The star is where a group is joined. Palmitoyl = CCCCCCCCCCCCCCCC(=O)*; βAla = NCCC(=O)O

Experiments:
[1] = system: Influenza A virus; conditions: Hong Kong/8/1968(H3N2), 0.1 to 1000 uM
[2] = system: Middle East respiratory syndrome-related coronavirus; assay: Binding affinity to MERS-CoV spike protein synthetic peptide HR1P at 75 uM incubated for 30 mins by Coomassie blue R250 staining based native polyacrylamide gel electrophoresis method
Summary of the method: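 Equimolar mix with HR1P (150 μM each) in 10 mM phosphate pH 7.4, 30 min at 25 °C; diluted 1:1 in β-alanine–formic acid sample buffer, run on 15% β-alanine–formic acid gel at pH 3.4 (90 V then 150 V, 2.5 h); Coomassie R250 stain.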

[3] = system: Influenza A virus; assay: Inhibition of influenza A virus infected in MDCK cells assessed as inhibition of viral load treated with compound at 0 to 2 hrs post-infection by RT-qPCR method based time of addition assay; format: functional
Summary of the method: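 MDCK cells (2.0 × 10^5/well) washed with PBS, virus adsorbed (MOI 0.05) 60 min at 4 °C, washed, then compound present only during 0–10, 0–2, 2–5, 5–8 or 8–10 h postinfection; cultured in fresh medium to 10 h, total RNA extracted, viral load by absolute one-step RT-qPCR; triplicate, versus PBS control.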

[4] = system: Rattus norvegicus; assay: Volume of distribution at steady state in Sprague-Dawley rat at 5 mg/kg, iv administered as single dose by LC-MS/MS analysis; format: ADME, organism-based; conditions: in vivo
[5] = system: Middle East respiratory syndrome-related coronavirus; assay: Binding affinity to MERS-CoV spike protein synthetic peptide HR1P assessed as melting temperature at 10 uM at pH 7.4 by CD spectroscopy
Summary of the method: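 Thermal unfolding by CD at 222 nm, 10–90 °C at 2 °C/min. Samples held 10 μM peptide: for HR1P in 10 mM phosphate pH 7.4; for N66 in 10 mM sodium acetate with 10 mM sodium phosphate and 150 mM NaCl, pH 5.0.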

[6] = system: Rattus norvegicus; assay: MRT (0 to t) in Sprague-Dawley rat at 5 mg/kg, iv administered as single dose by LC-MS/MS analysis; format: ADME, organism-based; conditions: in vivo
[7] = system: Influenza A virus; assay: Antiviral activity against Influenza A virus (A/Puerto Rico/8/1934(H1N1)) infected in HEK293T cells assessed as inhibition of viral replicon activity incubated for 30 hrs by dual-Glo luciferase assay; format: functional, organism-based; conditions: HEK-293T
Summary of the method: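 HEK293T cells (2.5 × 10^4/well) transfected with plasmids for NP, PB1, PB2, PA plus p0LN-S-Luc firefly and pRL-SV40 Renilla reporters; serially diluted compound added 6 h post-transfection, luciferase read after 30 h by Dual-Glo. Activity = firefly/Renilla ratio; % inhibition normalized to positive and negative controls, curve-fitted; three independent measurements.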

[8] = Selectivity index, ratio of CC50 for cytotoxicity in MDCK cells to EC50 for antiviral activity against Influenza A virus (A/Hong Kong/8/1968([…])) infected in HEK293T cells; format: toxicity, cell-based; conditions: dog
[9] = Cytotoxicity in human HuH7 cells assessed as reduction in cell viability incubated for 48 hrs by CCK8 assay; format: cell-based, Huh-7
Summary of the method: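 Huh-7 cells (1 × 10^5 cells/mL suspension seeded) grown 12 h at 37 °C, 5% CO2, then serially diluted peptide added for 48 h; untreated blank and Triton X-100 controls. CCK-8 added for 2 h, absorbance at 450 nm.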

CCCCCCCCCCCCCCCC(=O)NCCCC[C@H](NC(=O)CCNC(=O)[C@H](CCCCN)NC(=O)[C@H](CCCCN)NC(=O)[C@H](CCC(N)=O)NC(=O)[C@@H](NC(=O)[C@H](CCC(=O)O)NC(=O)[C@H](CCC(=O)O)NC(=O)[C@@H](NC(=O)[C@H](CCCCN)NC(=O)[C@H](CCCCN)NC(=O)[C@H](CCC(N)=O)NC(=O)[C@@H](NC(=O)[C@H](CCC(=O)O)NC(=O)[C@H](CCC(=O)O)NC(=O)[C@@H](NC(=O)[C@H](CCCCN)NC(=O)[C@H](CCCCN)NC(=O)[C@H](CCC(N)=O)NC(=O)[C@@H](NC(=O)[C@H](CCC(=O)O)NC(=O)[C@H](CCC(=O)O)NC(=O)[C@@H](NC(=O)[C@H](CCCCN)NC(=O)[C@H](CCCCN)NC(=O)[C@H](CCC(N)=O)NC(=O)[C@@H](NC(=O)[C@H](CCC(=O)O)NC(=O)[C@H](CCC(=O)O)NC(=O)[C@@H](NC(=O)[C@H](CCCCN)NC(=O)[C@H](CCCCN)NC(=O)[C@H](CCC(N)=O)NC(=O)[C@@H](NC(=O)[C@H](CCC(=O)O)NC(=O)[C@H](CCC(=O)O)NC(=O)[C@@H](NC(C)=O)[C@@H](C)CC)[C@@H](C)CC)[C@@H](C)CC)[C@@H](C)CC)[C@@H](C)CC)[C@@H](C)CC)[C@@H](C)CC)[C@@H](C)CC)[C@@H](C)CC)[C@@H](C)CC)C(N)=O (Ac-IEEIQKKIEEIQKKIEEIQKKIEEIQKKIEEIQKK[βAla]K(Palmitoyl)-NH2)
inhibition [1]: inactive
Activity [2]: Active
inhibition (INH) [3]: 60%
Vdss [4]: 0.1978 L/kg
Tm [5]: > 90 °C
MRT(t) [6]: 4.1 h
EC50 [7]: 1.73 µM
selectivity ratio [8]: > 143
CC50 at 48 h [9]: > 100 µM
